This series is described as follows: Toxicity liver stage against HepG2, at 10uM. To be noted: human, HepG2-A16-CD81EGFP cells; read-out: INHIBITION
Also noted: test concentration 10 uM, cell line HepG2-A16-CD81EGFP. Type of series: cell-based. The essentials: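 Uninfected HepG2-A16-CD81EGFP cells, 3 × 10^3 per well, 1536-well, plated on prespotted compound at 10 μM final, parasite-free screening media added to match infected plates; puromycin 10 μM positive, DMSO 0.5% negative; run in parallel with 48 h PbLuc assay at 37 °C, 5% CO2; viability by CellTiter-Glo luminescence, normalized to controls.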
On to `COc1ccc2nc(C[C@@H]3C[C@@H](C(C)C)[C@H](CN(C)C)C=C3C)[nH]c2n1`, for which the cytotoxicity at 10 µM was 5.09%.

With `CC(=O)N1CCC(=O)N(C2CCCC2)Cc2ccccc21`, the cytotoxicity at 10 µM was -6.09%.

As to `CC1(C)OCC2(CO1)CN(C(=O)c1ccccc1Cl)C2`, the cytotoxicity at 10 µM is -4.21%.

On to `O=S(=O)(c1ccccc1F)N1CCC(Oc2cccnn2)CC1`, for which the cytotoxicity at 10 µM worked out at 0.388%.

Take `Cn1cc(S(=O)(=O)N2CCN(S(=O)(=O)c3ccc(Br)s3)CC2)cn1`: the cytotoxicity at 10 µM was 11.8%. Regarding `CCn1nc(C)c2nc(C)nc(N(C)Cc3ccco3)c21`, the cytotoxicity at 10 µM was determined as 4.23%. Next, `Cc1nn(C)cc1CN1CCCC(n2c(=O)oc3ccccc32)C1` (stereo not given): 3.33%. For the molecule `Cc1cc(C)nc(C2CCCN2S(=O)(=O)N2CCOCC2)n1` (stereo not given), the cytotoxicity at 10 µM is 0.55%. As for `N#Cc1ccc(CN2CCCC3(Cc4ccccc4CNC3=O)C2)cc1` (stereo not given), the cytotoxicity at 10 µM came out at 11.8%. With `Cn1c(CO)cnc1SC(C(=O)NC1CC1)c1ccccc1` (stereo not given) the figure was -56%; with `CN(C)c1cccc(C(=O)N2CCCc3cc(OC(F)(F)F)ccc32)c1`, -44.4%.

As to `CC1Oc2c(cccc2C(=O)N2CCN(CC(C)(C)O)CC2)NC1=O` (stereo not given), the cytotoxicity at 10 µM was -8.9%. With `CCOc1cncc(NCCc2nnc3ccccn23)n1` the figure was 9.84%; with `Cc1nnc2ccc(N3CCN(Cc4nccn4C)CC3)nn12`, 13.3%; with `Cn1cnnc1C1CCN(C(=O)CCCOCc2ccccc2)CC1`, -7.06%.

Consider `Cc1nc(C2CCCN(C(=O)c3sc(C)nc3C)C2)no1` (stereo not given), for which the cytotoxicity at 10 µM is -1.96%.

With `Cc1[nH]c(=O)sc1S(=O)(=O)N1CCCC1C(=O)NC1CC1` (stereo not given), the cytotoxicity at 10 µM worked out at 5.36%. Regarding `CN(Cc1cncs1)C1CCN(C(=O)OC(C)(C)C)CC1`, the cytotoxicity at 10 µM turned out to be 5.94%.

In the case of `CC(=O)OCC1CCCCN1C(=O)c1ccc(Cn2ccnc2)o1` (stereo not given), the cytotoxicity at 10 µM is -54.5%.

Take `O=C(CN1CCCC(O)C1)NC(=O)NCc1cccs1` (stereo not given): the cytotoxicity at 10 µM was found to be 0.795%. Next, `COCCN(Cc1ccc(C)cc1)Cc1nccn1C`: -63.3%; `COc1cccc2c1OCC(C(=O)NCCc1nnc(N)s1)C2` (stereo not given): -33.4%; `Cn1nccc1NC(=O)Cn1ccc(-c2ccc3c(c2)OCO3)n1`: -6.74%. With `CC(C)c1nc(Cn2cncn2)n(-c2ccccn2)n1` the figure was -1.03%. With `COc1cc(C)cc(C(C(=O)O)N(C)Cc2ccncc2C)c1OC` (stereo not given) the figure was 0.231%; with `COc1cccc(OCC2CCCN(C(=O)c3cnc(C)nc3O)C2)c1` (stereo not given), -15.8%. Turning to `CCCc1n[nH]cc1C(=O)N1CCC(c2nccn2CCOC)CC1`, the cytotoxicity at 10 µM is -15.3%. Next, `CCc1noc(CN2CCN(C(=O)c3ccccc3F)CC2)n1`: -23.2%; `Cc1nn(-c2ccccc2)cc1C(=O)N1CCCC1c1cnn(C)c1` (stereo not given): -1.86%. Next, `Cc1nn(CC(C)C)c(N(C)C)c1CNCc1ccnn1C`: -22.3%; `O=C(Cc1noc2ccccc12)N1CCC(Nc2cccnn2)CC1`: -7.85%; `O=C(CN1CCC(c2cccc(F)c2)C1)NCc1ccco1` (stereo not given): -7.88%. For `O=C(CN1CCCCC1Cn1cncn1)NCCc1ccc(F)cc1` (stereo not given), the cytotoxicity at 10 µM is -1.65%.

As for `OC(CN1CCC(c2ccn[nH]2)CC1)c1cccc(F)c1` (stereo not given), the cytotoxicity at 10 µM is -7.64%. Next, `OC1(c2ccc(F)cc2)CCN(Cc2ccccc2N2CCCC2)CC1`: 20.5%; `CNC(=O)CN1CCOCC2(CCCN(CCc3ccccc3)C2)C1` (stereo not given): 0.0221%. With `C1CC(CN2CCc3c(nnn3CC3CC3)C2COCC2CC2)C1` (stereo not given) the figure was 7.61%; with `CN1CC[C@]2(CN(CC3CCOCC3)C[C@H]2c2ccccc2)C1=O`, -1.18%. Next, `COc1c(CNCc2cccc(Cn3ccnc3C)c2)c(C)nn1C`: 23.8%; `COc1ccc(-n2cc3nc(N)[nH]cc-3c2=O)cc1Cl`: 17.7%.

The record behind these values is ChEMBL document CHEMBL4513216, “Probing the Open Global Health Chemical Diversity Library for Multistage-Active Starting Points for Next-Generation Antimalarials” (ACS Infect Dis, 2020).
